This note sets out measurements from ChEMBL document CHEMBL2311366, “MMP inhibition by barbiturate homodimers” (Bioorg Med Chem Lett, 2013).

Series [1] addresses T1, Interstitial collagenase (Homo sapiens) (UniProt P03956).
T1 sequence (whole entry): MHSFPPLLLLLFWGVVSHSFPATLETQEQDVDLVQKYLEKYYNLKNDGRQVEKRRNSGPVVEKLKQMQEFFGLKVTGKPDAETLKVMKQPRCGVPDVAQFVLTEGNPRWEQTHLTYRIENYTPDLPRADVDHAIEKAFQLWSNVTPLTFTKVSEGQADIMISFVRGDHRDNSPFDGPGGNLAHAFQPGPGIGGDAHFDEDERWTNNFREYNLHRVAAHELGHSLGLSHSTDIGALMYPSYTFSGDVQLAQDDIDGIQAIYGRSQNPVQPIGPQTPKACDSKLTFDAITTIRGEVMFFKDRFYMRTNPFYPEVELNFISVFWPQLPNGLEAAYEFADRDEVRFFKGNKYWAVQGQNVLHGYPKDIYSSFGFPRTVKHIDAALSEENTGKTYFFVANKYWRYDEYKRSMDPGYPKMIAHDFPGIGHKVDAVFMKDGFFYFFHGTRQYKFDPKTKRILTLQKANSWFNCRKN
Put plainly: Inhibition of human recombinant MMP-1 at 10 uM after 45 mins by fluorogenic assay.

A further series addresses Neutrophil collagenase (Homo sapiens, UniProt P22894). Kind of series: Inhibition of human recombinant MMP-8 after 45 mins by fluorogenic assay. The procedure, abridged: (§1)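 Human recombinant enzymes in a fluorogenic activity assay. Test concentrations 0.01–10,000 nM, 45 min incubation. IC50 reported as mean SEM of at least three independent experiments.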
In the next series the target is Collagenase 3 (Homo sapiens, UniProt P45452). Put plainly: Inhibition of human recombinant MMP-13 after 45 mins by fluorogenic assay. The procedure, abridged: as §1
A short description of series [2]: Metabolic stability in human duodenal fluid assessed as compound remaining at 6 hrs. In kind it is ADME. The conditions noted are these: read-out: Stability. The procedure, abridged:
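Incubation at 37 °C in simulated human duodenal fluid. Remaining compound was measured by RP HPLC as a function of time.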

Activity calls are given as the source filed them. The rule behind the calls is not given here. Bounds are passed on as bounds.

Neutrophil collagenase, sequence (P22894 whole entry): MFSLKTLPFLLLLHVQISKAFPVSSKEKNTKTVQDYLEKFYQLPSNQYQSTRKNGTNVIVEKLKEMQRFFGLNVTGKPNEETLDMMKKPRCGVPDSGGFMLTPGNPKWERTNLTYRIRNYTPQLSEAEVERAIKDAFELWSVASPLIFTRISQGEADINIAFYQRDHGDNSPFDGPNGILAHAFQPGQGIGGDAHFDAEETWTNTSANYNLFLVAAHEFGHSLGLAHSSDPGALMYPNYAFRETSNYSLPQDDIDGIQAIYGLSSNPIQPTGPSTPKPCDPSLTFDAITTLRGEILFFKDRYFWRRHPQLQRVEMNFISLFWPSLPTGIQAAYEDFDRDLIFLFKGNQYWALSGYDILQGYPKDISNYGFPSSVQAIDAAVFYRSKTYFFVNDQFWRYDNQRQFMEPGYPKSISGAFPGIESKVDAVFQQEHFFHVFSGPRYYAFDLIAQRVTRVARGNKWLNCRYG

Usually IC50 stands for the midpoint of a concentration-inhibition curve. Turning to `O=C1NC(=O)C(c2ccc(Oc3ccccc3)cc2)(N2CCCN(C(=O)CCCCCCCCCCC(=O)N3CCCN(C4(c5ccc(Oc6ccccc6)cc5)C(=O)NC(=O)NC4=O)CC3)CC2)C(=O)N1`, the inhibition result in series [1] is “inactive”. Besides, the values for the IC50 at Neutrophil collagenase and at Collagenase 3 were 125 nM and 104 nM, respectively.
For `O=C1NC(=O)C(c2ccc(Oc3ccccc3)cc2)(N2CCCN(C(=O)CCCCCCC(=O)N3CCCN(C4(c5ccc(Oc6ccccc6)cc5)C(=O)NC(=O)NC4=O)CC3)CC2)C(=O)N1` the same measures were “inactive”, 88 nM and 155 nM.
For `O=C1NC(=O)C(c2ccc(Oc3ccccc3)cc2)(N2CCCN(C(=O)CCCCCCCCCCCCCCC(=O)N3CCCN(C4(c5ccc(Oc6ccccc6)cc5)C(=O)NC(=O)NC4=O)CC3)CC2)C(=O)N1`, in that order: “inactive”, 282 nM and 134 nM.
For `O=C1NC(=O)C(c2ccc(Oc3ccccc3)cc2)(N2CCCN(C(=O)CCCCCCCCC(=O)N3CCCN(C4(c5ccc(Oc6ccccc6)cc5)C(=O)NC(=O)NC4=O)CC3)CC2)C(=O)N1` the same measures were “inactive”, 91 nM and 106 nM.
As for `O=C1NC(=O)C(c2ccc(Oc3ccccc3)cc2)(N2CCCN(C(=O)CCCCCCCCCCCCCCCCCCCCC(=O)N3CCCN(C4(c5ccc(Oc6ccccc6)cc5)C(=O)NC(=O)NC4=O)CC3)CC2)C(=O)N1`, the inhibition entry in series [1] was “inactive”. Besides, the IC50 was 162 nM at Neutrophil collagenase and 225 nM on Collagenase 3.
Regarding `O=C1NC(=O)C(c2ccc(Oc3ccccc3)cc2)(N2CCCN(C(=O)CCC(=O)N3CCCN(C4(c5ccc(Oc6ccccc6)cc5)C(=O)NC(=O)NC4=O)CC3)CC2)C(=O)N1`, in series [1], the inhibition entry was “inactive”. For the same molecule, the concentration for half-maximal inhibition (IC50) at Neutrophil collagenase was determined as 44 nM; on Collagenase 3 it was 11 nM.
As to `CCCC(=O)N1CCCN(C2(c3ccc(Oc4ccccc4)cc3)C(=O)NC(=O)NC2=O)CC1`, the inhibition result in series [1] is “inactive”.
For the molecule `O=C1NC(=O)C(c2ccc(Oc3ccccc3)cc2)(N2CCCN(C(=O)CCCCCCCC(=O)N3CCCN(C4(c5ccc(Oc6ccccc6)cc5)C(=O)NC(=O)NC4=O)CC3)CC2)C(=O)N1`, the inhibition result in series [1] was “inactive”. Further, the IC50 on Neutrophil collagenase was 98 nM; on Collagenase 3 it was 44 nM.
Consider `CCCCCCCCCCCCCC(=O)N1CCCN(C2(c3ccc(Oc4ccccc4)cc3)C(=O)NC(=O)NC2=O)CC1`, for which, in series [1], the inhibition entry is “inactive”.
Consider `O=C1NC(=O)C(c2ccc(Oc3ccccc3)cc2)(N2CCCN(C(=O)CCCC(=O)N3CCCN(C4(c5ccc(Oc6ccccc6)cc5)C(=O)NC(=O)NC4=O)CC3)CC2)C(=O)N1`, for which the inhibition entry in series [1] was “inactive”. Also, the IC50 is 85 nM on Neutrophil collagenase and 164 nM at Collagenase 3. For the same molecule, the remaining at 6 h in series [2] is over 50%.
Turning to `O=C1NC(=O)C(c2ccc(Oc3ccccc3)cc2)(N2CCCN(C(=O)c3ccc(C(=O)N4CCCN(C5(c6ccc(Oc7ccccc7)cc6)C(=O)NC(=O)NC5=O)CC4)cc3)CC2)C(=O)N1`, in series [1], the inhibition result was “inactive”. The IC50 at Neutrophil collagenase amounted to 46 nM; on Collagenase 3, 23 nM.
For `O=C1NC(=O)C(c2ccc(Oc3ccccc3)cc2)(N2CCCN(C(=O)CCCCCC(=O)N3CCCN(C4(c5ccc(Oc6ccccc6)cc5)C(=O)NC(=O)NC4=O)CC3)CC2)C(=O)N1`, in that order: “inactive”, 117 nM and 648 nM.
On to `O=C1NC(=O)C(c2ccc(Oc3ccccc3)cc2)(N2CCCN(C(=O)CCCCC(=O)N3CCCN(C4(c5ccc(Oc6ccccc6)cc5)C(=O)NC(=O)NC4=O)CC3)CC2)C(=O)N1`, for which the inhibition entry in series [1] is “inactive”. For the same molecule, the 50% inhibitory concentration (IC50) on Neutrophil collagenase turned out to be 60 nM; on Collagenase 3, 23 nM.
Turning to `O=C1NC(=O)C(c2ccc(Oc3ccccc3)cc2)(N2CCCN(C(=O)CCCCCCCCCCCCC(=O)N3CCCN(C4(c5ccc(Oc6ccccc6)cc5)C(=O)NC(=O)NC4=O)CC3)CC2)C(=O)N1`, the inhibition result in series [1] was “inactive”. Also, the IC50 on Neutrophil collagenase is 217 nM; at Collagenase 3 it was 70 nM.
